Test results: ChEMBL document CHEMBL4251735, “New Hybrids Derived from Podophyllic Aldehyde and Diterpenylhydroquinones with Selectivity toward Osteosarcoma Cells” (ACS Med Chem Lett, 2018)
Calls of active or inactive are those of the source. No cut-off for these calls is given here.

Columns and labels:
MCF7 [1] = assay: Cytotoxicity against human MCF7 cells after 72 hrs by MTT assay; format: functional, cell-based; conditions: for IC50: MCF7, 72 h
How it was run: (§1)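 MTT viability assay after 72 h incubation; IC50 reported as mean ± error from viability curves.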

HT-29 [2] = assay: Cytotoxicity against human HT-29 cells after 72 hrs by MTT assay; format: functional, cell-based; conditions: for IC50: HT-29, 72 h; how it was run: as §1
MG-63 [3] = assay: Cytotoxicity against human MG63 cells after 72 hrs by MTT assay; format: functional, cell-based; conditions: for IC50: MG-63, 72 h; how it was run: as §1
MG-63 [4] = assay: Induction of apoptosis in human MG63 cells assessed as viable cells at 1 uM after 24 hrs by annexin-V-FITC/propidium iodide staining based flow cytometric analysis (reference value: 89.58%); format: functional; conditions: MG-63, 24 h, read-out: Activity
MG-63 [5] = assay: Induction of apoptosis in human MG63 cells assessed as increase in early apoptotic cells at 1 uM after 24 hrs by annexin-V-FITC/propidium iodide staining based flow cytometric analysis; format: functional, cell-based
How it was run: (§2)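 Apoptosis was assessed in MG-63 cells treated for 24 h at 1 µM, alongside a DMSO vehicle control (<0.001%). Cells were stained with annexin V and PI and analysed by flow cytometry. Populations were classed as early apoptotic (annexin+/PI-), late apoptotic/dead (annexin+/PI+) or living (annexin-/PI-). Total annexin+ percentage and the PI-/PI+ ratio were reported.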

MG-63 [6] = assay: Cytotoxicity against human MG63 cells after 24 hrs by annexin-V-FITC/propidium iodide staining based flow cytometric method; format: functional, cell-based; conditions: MG-63, 24 h
How it was run: (§3)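 Flow cytometric cytotoxicity measured after 24 h exposure; IC50 derived. Viability was also plotted against drug concentrations from 0.1 to 100 µM over 24 h in HT-29, MCF-7 and MG-63.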

MG-63 [7] = assay: Induction of apoptosis in human MG63 cells assessed as total apoptotic cells at 1 uM after 24 hrs by annexin-V-FITC/propidium iodide staining based flow cytometric analysis (reference value: 10.42%); format: functional
MG-63 [8] = assay: Induction of apoptosis in human MG63 cells assessed as increase in late apoptotic cells at 1 uM after 24 hrs by annexin-V-FITC/propidium iodide staining based flow cytometric analysis; format: functional, cell-based; how it was run: as §2
MG-63 [9] = assay: Cell cycle arrest in human MG63 cells assessed as increase in accumulation at G2/M phase at 1 uM after 24 hrs by propidium iodide staining based flow cytometric analysis relative to control; format: functional
How it was run: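 MG-63 cells incubated 24 h with compound at 1 µM alongside vehicle control (DMSO, <0.001%); DNA content measured by fluorescence flow cytometry, giving percentages of cells in G0/G1, S and G2/M; significance versus control tested at p < 0.001.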

HT-29 [10] = assay: Cytotoxicity against human HT-29 cells after 24 hrs by annexin-V-FITC/propidium iodide staining based flow cytometric method; format: functional, cell-based; conditions: HT-29, 24 h; how it was run: as §3
MG-63 [11] = assay: Cell cycle arrest in human MG63 cells assessed as reduction in accumulation at S-phase at 1 uM after 24 hrs by propidium iodide staining based flow cytometric analysis relative to control; format: functional; design: scale not given: the % may be the effect or the level left
How it was run: (§4)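 MG-63 osteosarcoma cells exposed to test agent at 1 µM for 24 h, with a DMSO vehicle control (<0.001%). DNA content was measured by fluorescence flow cytometry, and cells were assigned to G0/G1, S and G2/M phases as percentage of the population. Significance versus control was tested at p < 0.001.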

MG-63 [12] = assay: Cell cycle arrest in human MG63 cells assessed as reduction in accumulation at G0/G1-phase at 1 uM after 24 hrs by propidium iodide staining based flow cytometric analysis relative to control; format: functional; design: scale not given: the % may be the effect or the level left; how it was run: as §4
MCF7 [13] = assay: Cytotoxicity against human MCF7 cells after 24 hrs by annexin-V-FITC/propidium iodide staining based flow cytometric method; format: functional, cell-based; conditions: MCF7, 24 h; how it was run: as §3

Row | Compound | Activity (MCF7 [1]) | Activity (HT-29 [2]) | Activity (MG-63 [3]) | viability at 1 µM (MG-63 [4]) | Activity (MG-63 [5]) | IC50 (MG-63 [6]) | Activity (MG-63 [7]) | IC50 (MCF7 [1]) | Activity (MG-63 [8]) | fold change (FC) (MG-63 [9]) | IC50 (HT-29 [2]) | IC50 (HT-29 [10]) | IC50 (MG-63 [3]) | Activity (MG-63 [11]) | Activity (MG-63 [12]) | IC50 (MCF7 [13]) | Activity (MG-63 [9])
1 | C=C1CCC2[C@](C)(CCC[C@]2(C)C(=O)OCc2ccc(CBr)cc2)[C@H]1CCc1ccc2c(OC(C)=O)ccc(OC(C)=O)c2c1 (stereo partly drawn) | Active | Active | Active |  |  |  |  |  |  |  |  |  |  |  |  |  | 
2 | C=C1CCC2[C@](C)(CCC[C@]2(C)C(=O)OCc2ccc(COC(=O)[C@@H]3C(C=O)=Cc4cc5c(cc4[C@H]3c3cc(OC)c(OC)c(OC)c3)OCO5)cc2)[C@H]1CCc1ccc2c(OC(C)=O)ccc(OC(C)=O)c2c1 (stereo partly drawn) |  |  |  | 10% | Active | 500 nM | 89.96% | 1030 nM | Active | 5 | 1440 nM | > 100000 nM | 150 nM | 100% | 100% | > 100000 nM | 
3 | C=C1CCC2[C@](C)(CCC[C@]2(C)C(=O)OCCCCCCBr)[C@H]1CCc1ccc2c(OC(C)=O)ccc(OC(C)=O)c2c1 (stereo partly drawn) | Active | Active | Active |  |  |  |  |  |  |  |  |  |  |  |  |  | 
4 | C=C1CCC2[C@](C)(CCC[C@]2(C)C(=O)OCCCCCCOC(=O)[C@@H]2C(C=O)=Cc3cc4c(cc3[C@H]2c2cc(OC)c(OC)c(OC)c2)OCO4)[C@H]1CCc1ccc2c(OC(C)=O)ccc(OC(C)=O)c2c1 (stereo partly drawn) |  |  |  | 88.8% |  | 44600 nM | 11.24% | 1000 nM |  |  | 1910 nM | 57600 nM | 2060 nM |  |  | > 100000 nM | 
5 | C=C1CCC2[C@](C)(CCC[C@]2(C)C(=O)OCCCOC(=O)[C@@H]2C(C=O)=Cc3cc4c(cc3[C@H]2c2cc(OC)c(OC)c(OC)c2)OCO4)[C@H]1CCc1ccc2c(OC(C)=O)ccc(OC(C)=O)c2c1 (stereo partly drawn) |  |  |  | 75% |  | 58200 nM | 25.03% | 2210 nM |  |  | 1510 nM | > 100000 nM | 2230 nM |  |  | > 100000 nM | Active
6 | C=C1CCC2[C@](C)(CCC[C@]2(C)C(=O)OCCCBr)[C@H]1CCc1ccc2c(OC(C)=O)ccc(OC(C)=O)c2c1 (stereo partly drawn) | Active | Active | Active |  |  |  |  |  |  |  |  |  |  |  |  |  | 
7 | C=C1CCC2[C@](C)(CCC[C@]2(C)C(=O)OC)[C@H]1CCc1ccc2c(OC(C)=O)ccc(OC(C)=O)c2c1 (stereo partly drawn) |  |  |  |  |  | 1160 nM |  | 15 nM |  |  | 18 nM | 5650 nM | 410 nM |  |  | 29900 nM | Active
8 | COc1cc([C@@H]2c3cc4c(cc3[C@H](O)[C@H]3COC(=O)[C@H]23)OCO4)cc(OC)c1OC [PODOFILOX] |  |  |  | 51.4% |  | 18300 nM | 48.56% | 28 nM |  |  | 66 nM | > 100000 nM | 7 nM |  |  | > 100000 nM | Active
9 | COC(=O)[C@@H]1C(C=O)=Cc2cc3c(cc2[C@H]1c1cc(OC)c(OC)c(OC)c1)OCO3 [PODOPHYLLIC ALDEHYDE] |  |  |  | 51.9% | Active | 1230 nM | 48.08% | 480 nM | Active |  | 29 nM | > 100000 nM | 60 nM | 100% | 100% | > 100000 nM | Active
